Screening results as filed in PubChem.
Many of the other results were omitted from the sample, so hits are more common in it than they were.
A1 apoptosis 2 = A1 inhibition read as caspase activation. 24,000 tested, under 10 active. caspase activation, % (concentration not given with the values). MEF A1-2A-BIM cells, caspase-Glo luminescence, 3 h; percent of clofoctol response, DMSO zero. AID 2465; in the data active = caspase activation above about 5.9%
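system = A1-2A-BIM-expressing MEF cells | quantity = 2500 MEF cells/well | dosing = 50 nL compound per well, pinned | schedule = overnight cell settling, then 3 h compound exposure, 37 °C | signal = luminescence from DEVD-luciferin Caspase-Glo reagent, 1:1 in 50 mM HEPES, 1 h RT | read-out = Caspase-3/7 activation, seen as rise in luminescence signal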
T cruzi HTS = inhibitors of intracellular Trypanosoma cruzi | intracellular Trypanosoma cruzi in host cells, plate reader | activity score (inhibition), % at 5.01 µM | 22,000 compounds, 4.9% hits | AID 651903; in the data active = activity score above about 55%;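 also: parasites and compound incubated about four days before reading; 0% = median of neutral control wells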
INS-1E rescue = rescue of cytokine-induced death in INS-1E beta cells. INS-1E cytokine-induced death, ATP luminescence, 48 h; normalised: neutral wells 0, positive control 100. protection from cytokine-induced ATP loss, % at 10 µM. 20,000 compounds, 0.1% hits;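 active = mean replicate protection from cytokine-induced ATP loss at least 50% and at least 75% of replicates each reaching 50%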
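assay system = INS-1E rat insulinoma cells | amount = 8000 cells per well | medium = phenol-red-free RPMI with 5% fetal bovine serum | doses = one compound concentration, pin transfer | timing = 48 h cytokine plus compound treatment, 10 min reagent incubation | also added = IL-1β, TNF-α and IFN-γ cytokine mix | signal = CellTiter-Glo luminescence measuring cellular ATP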
Starred values were filed as active, the others as inactive.

`CC1(C)[C@H]2CC=C(/C=N\NC(=O)c3cccc(C(=O)NO)c3)[C@@H]1C2` gave T cruzi HTS 1 and INS-1E rescue -4.
Screening C[C@@H]1CN([C@@H](C)CO)C(=O)c2cc(NC(=O)Nc3ccc(C(F)(F)F)cc3)ccc2O[C@H]1CN(C)CC1CCCCC1 returned A1 apoptosis 2 1, T cruzi HTS 40 and INS-1E rescue -22.
C[C@H]1CN([C@@H](C)CO)C(=O)Cc2cc(NC(=O)Nc3ccc(C(F)(F)F)cc3)ccc2O[C@H]1CN(C)Cc1ccc(Cl)c(Cl)c1 was read as A1 apoptosis 2 2, T cruzi HTS 78* and INS-1E rescue -95.
`C[C@@H]1CN([C@H](C)CO)C(=O)Cc2cc(NC(=O)Nc3ccc4c(c3)OCO4)ccc2O[C@H]1CN(C)Cc1ccc(Oc2ccccc2)cc1` gave A1 apoptosis 2 -1, T cruzi HTS 78* and INS-1E rescue -47.
COc1ccc(/C=N/NC(=O)c2cccc(C(=O)NO)c2)cc1 was read as A1 apoptosis 2 -2, T cruzi HTS 1 and INS-1E rescue -2.
Cc1ccc(S(=O)(=O)Nc2ccc3c(c2)CC(=O)N([C@H](C)CO)C[C@H](C)[C@@H](CN(C)Cc2ccc(-c4ccccc4)cc2)O3)cc1 was read as A1 apoptosis 2 -1.
For C[C@@H]1CN([C@H](C)CO)C(=O)Cc2cc(NC(=O)Nc3ccc(C(F)(F)F)cc3)ccc2O[C@H]1CN(C)Cc1ccc2c(c1)OCO2 the results were A1 apoptosis 2 -1, T cruzi HTS 8 and INS-1E rescue 0.
O=C(CCCCCC(=O)Nc1ccccc1O)N/N=C\c1cccnc1Cl was read as T cruzi HTS 5 and INS-1E rescue 1.
C[C@@H]1CN([C@@H](C)CO)C(=O)Cc2cc(NC(=O)Nc3ccc(F)cc3)ccc2O[C@@H]1CN(C)Cc1ccc(C(F)(F)F)cc1 was read as T cruzi HTS 80* and INS-1E rescue -32.
For O=C(O)CCCCCCC(=O)N/N=C/c1cc(O)ccc1Br the results were A1 apoptosis 2 1, T cruzi HTS -20 and INS-1E rescue 6.
For O=C(NO)c1cccc(C(=O)N/N=C/c2ccccn2)c1 the results were A1 apoptosis 2 0, T cruzi HTS -12 and INS-1E rescue 3.
`COc1ccc(S(=O)(=O)Nc2ccc3c(c2)CC(=O)N([C@H](C)CO)C[C@@H](C)[C@@H](CN(C)Cc2ccc(Cl)c(Cl)c2)O3)cc1` gave A1 apoptosis 2 -1, T cruzi HTS 55* and INS-1E rescue -12.
For COc1ccc(C#Cc2cnc3c(c2)C(=O)N([C@H](C)CO)C[C@H](C)[C@H](CN(C)S(=O)(=O)c2ccc(C)cc2)O3)cc1OC the results were A1 apoptosis 2 0 and T cruzi HTS 34.
`C[C@H]1CN([C@@H](C)CO)C(=O)c2cccc(NC(=O)Nc3cccc4ccccc34)c2O[C@H]1CN(C)C(=O)Nc1ccc(C(F)(F)F)cc1` gave A1 apoptosis 2 1, T cruzi HTS 63* and INS-1E rescue -29.
For C[C@@H]1CN([C@@H](C)CO)C(=O)Cc2cc(NC(=O)Nc3ccccc3)ccc2O[C@@H]1CN(C)Cc1ccc(C(=O)Nc2ccccc2N)cc1 the results were T cruzi HTS inconclusive and INS-1E rescue -14.
For C[C@@H]1CN([C@H](C)CO)C(=O)c2cccc(NC(=O)Nc3ccccc3)c2O[C@H]1CN(C)Cc1ccc(Oc2ccccc2)cc1 the results were A1 apoptosis 2 -1, T cruzi HTS 34 and INS-1E rescue -20.
`C=C(C)[C@@H]1CC=C(/C=N/NC(=O)CCCCCCC(=O)O)CC1` gave A1 apoptosis 2 1, T cruzi HTS -14 and INS-1E rescue 10.
`COc1ccc(S(=O)(=O)Nc2ccc3c(c2)CC(=O)N([C@@H](C)CO)C[C@@H](C)[C@@H](CN(C)Cc2ccc(C(F)(F)F)cc2)O3)cc1` gave A1 apoptosis 2 -1, T cruzi HTS 80* and INS-1E rescue -26.
For C[C@H]1CN([C@@H](C)CO)C(=O)Cc2cc(NC(=O)Nc3ccc(F)cc3)ccc2O[C@H]1CN(C)CC1CCCCC1 the results were T cruzi HTS -5 and INS-1E rescue -3.
`COc1ccc(NC(=O)Nc2ccc3c(c2)CC(=O)N([C@@H](C)CO)C[C@H](C)[C@H](CN(C)Cc2ccc(C(F)(F)F)cc2)O3)cc1` gave A1 apoptosis 2 -1, T cruzi HTS 2 and INS-1E rescue -2.
NC(=O)C1CCCN(/[N+]([O-])=N/OCCBr)C1 (centres undefined) was read as A1 apoptosis 2 0.
C[C@@H]1CN([C@@H](C)CO)C(=O)c2cccc(NC(=O)Nc3ccc(F)cc3)c2O[C@@H]1CN(C)Cc1ccc(-c2ccccc2)cc1 was read as A1 apoptosis 2 0, T cruzi HTS 69* and INS-1E rescue -67.
